SUMO1-SIM PPI = modulators of human SUMO1-mediated protein-protein interactions | P63165 | SUMO1 binding to a labelled peptide, TR-FRET, 1 h | inhibition, % at 20 µM | hit rate 0.33% among 360,000 | AID 602429; in the data active = inhibition above about 37%
Target sequence (P63165 whole entry, looked up): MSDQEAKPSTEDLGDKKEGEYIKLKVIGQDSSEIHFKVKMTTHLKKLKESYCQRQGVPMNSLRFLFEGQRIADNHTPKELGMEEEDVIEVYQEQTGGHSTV
LMPTP block = LMPTP (human) inhibition; inhibition, % at 20 µM; P24666; hit rate 0.22% among 360,000; AID 651560; recombinant LMPTP-A, OMFP fluorogenic substrate, fluorescence intensity;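 active = compounds that cut the enzyme signal by at least half of the control window in the single-dose screen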;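 note: plate controls were DMSO wells with enzyme plus substrate for no effect and substrate without enzyme for full effect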
Target sequence (P24666 whole entry, looked up): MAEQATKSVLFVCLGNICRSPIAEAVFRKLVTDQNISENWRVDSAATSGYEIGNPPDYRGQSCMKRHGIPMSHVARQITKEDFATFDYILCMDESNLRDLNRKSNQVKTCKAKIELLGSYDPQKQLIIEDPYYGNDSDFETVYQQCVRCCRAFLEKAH
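Test system: LMPTP-A phosphatase enzyme; input: 0.625 nM LMPTP-A final; reagent: OMFP substrate, 400 µM final; compound dosing: 20 µM single dose, 3% DMSO; incubation: 50 min dark incubation at room temperature; measured by: endpoint fluorescence intensity from OMFP dephosphorylation; measure: % inhibition relative to no-enzyme and uninhibited control wells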
DNMT1 inh = inhibitors of human DNMT1. P26358. DNMT1 molecular beacon, Hinp1I cleavage, fluorescence. inhibition (reported as % activation of signal), % at 10 µM. hit rate 0.83% among 360,000. AID 588458; in the data active = inhibition above about 50%
Scp1 inh = inhibitors of human Scp-1 phosphatase; Q9GZU7; Recombinant Scp1, phosphopeptide, malachite green phosphate absorbance; inhibition, % at 20 µM; hit rate 0.88% among 340,000; AID 493091;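 active = inhibition above about 50% at 20 µM, limit read from the data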;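 note: plate controls were DMSO wells with enzyme for no effect and wells lacking enzyme for full effect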
Target sequence (Q9GZU7 76-261 limits assumed): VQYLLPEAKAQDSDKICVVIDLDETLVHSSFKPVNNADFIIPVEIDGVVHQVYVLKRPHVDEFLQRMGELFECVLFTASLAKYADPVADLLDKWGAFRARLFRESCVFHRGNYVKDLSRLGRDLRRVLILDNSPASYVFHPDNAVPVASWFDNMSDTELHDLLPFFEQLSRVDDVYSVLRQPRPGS
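Assay system: SCP-1 catalytic fragment, aa 76-261 | Buffer or medium: Tris acetate buffer pH 5.5 with MgCl2 and Tween-20 | Compound: One concentration, 20 µM, with 1.0% DMSO | Also added: Phospho 17-mer peptide substrate | Signal: Absorbance at 630 nm | Incubation: 45 min enzyme reaction at room temperature | Measure: % inhibition of SCP-1 phosphate liberation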
STEP block = blocks human striatal-enriched tyrosine phosphatase | AID 588621 | inhibition, % at 20 µM | hit rate 0.25% among 360,000 | recombinant STEP, OMFP fluorogenic substrate, fluorescence;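 active = inhibition at 20 µM, scaled per plate between control wells, above about 37%, limit read from the data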;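 note: 0% = DMSO with enzyme and substrate and 100% = substrate only without enzyme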
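Measure: Control-normalized % inhibition with plate pattern correction | Test system: STEP phosphatase, cell-free reaction | Medium: pH 6.0 Bis-Tris with DTT and Tween 20 | Technique: Fluorescence, 480/540 nm | Times: Reaction 20 min, ambient temperature | Doses: Single compound dose of 20 µM, 1% DMSO final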
* hit, by the source's call; i = inactive; . = no result shown; + = active, no number. Shown are actives, neighbours in structure and some others; about 1.7% of the full set was active somewhere.

SMILES	SUMO1-SIM PPI	LMPTP block	DNMT1 inh	Scp1 inh	STEP block
Cn1nc(C(=O)NNC(=O)CCc2ccccc2Cl)c2ccccc2c1=O	-2.6	-1.6	-5.0	-6.2	0.3
COc1ccc(CCC(=O)NC(C)C)cc1	0.2	-2.2	0.3	-5.3	-0.5
Cc1ccc(C2=NOC(=O)/C2=C\C=C\c2ccccc2)cc1	41.0*	1.9	27.8	-9.7	-2.3
Cc1cc(NC(=O)CSc2nc3ccccc3c(=O)n2Cc2ccccc2)no1	4.0	-0.1	6.2	-14.7	-3.9
Oc1cccc(Nc2ccccc2)c1	2.2	0.2	-14.6	-0.3	-3.7
O=C(/C=C/c1ccncc1)c1ccc(NC(=O)c2ccccc2F)cc1	-3.4	57.0*	6.4	3.8	13.6
C/C(=N\NS(=O)(=O)c1ccc(C)c([N+](=O)[O-])c1)c1cc2ccccc2o1	-1.7	1.1	4.5	4.2	-0.1
CCC1Oc2ccccc2N(CC(=O)NCC2CCCO2)C1=O (configuration not stated)	6.0	-1.0	-3.3	1.4	0.9
O=C(CCc1nnc2n(Cc3ccc(Cl)cc3)c(=O)c3ccccc3n12)N1CCN(c2ccccn2)CC1	-0.8	63.7*	-3.9	4.7	7.8
CCc1nn(CC(=O)NCCc2ccc(S(N)(=O)=O)cc2)c(=O)c2cc3sccc3n12	-0.8	1.2	1.3	8.8	-2.0
CC1=C(C(=O)N(C(C)C)C(C)C)CC(CC(=O)NCCc2ccccn2)C(=O)N1CCCN1CCCC1=O (configuration not stated)	4.8	-0.4	9.8	.	-3.7
CCN(CC(=O)Nc1ccc(NC(C)=O)cc1)C(=O)c1ccc(S(=O)(=O)N2CCCC2)cc1	-1.1	-0.3	0.6	4.8	0.9
CCCCC1(C)OC(=O)C(=Cc2ccc(SC)cc2)C(=O)O1 (configuration not stated)	3.5	0.0	5.6	3.1	-1.2
Cn1c(=O)c(N)c2c3c(c(Br)ccc31)C(=O)c1ccccc1-2	-43.6	6.4	155.0*	-8.5	-65.0
Cc1ccc(-n2nnnc2SCC(=O)Nc2ccc3c(c2)COC3=O)cc1C	40.2*	2.9	42.0	-6.1	0.3
Nc1cc(C(=O)O)c(N)c2c1C(=O)c1ccccc1C2=O	32.9	7.5	17.1	81.7*	7.5
O=C(O)CCCNc1cc(N2CCN(C(=O)c3ccco3)CC2)c2noc3c2c1C(=O)c1ccccc1-3	53.8*	6.4	45.9	78.2*	45.1*
O=C(Nc1ccc2nc(-c3ccco3)c(-c3ccco3)nc2c1)NC1CC1	75.9*	70.5*	92.6*	92.2*	54.2*
Oc1ccc(C=NNC(=S)Nc2ccc(F)cc2)c(O)c1	53.2*	1.0	-5.3	-10.5	-5.0
CCN1CCC2(CC1)N=C(c1ccc(F)cc1)C(=S)N2C(=O)c1ccc(C(C)(C)C)cc1	16.5	-1.2	4.3	6.2	55.6*
COc1ccc(CCNC(=O)c2ccc3nc(-c4ccco4)c(-c4ccco4)nc3c2)cc1OC	47.0*	63.9*	98.4*	89.3*	22.1
COc1ccc(C(=O)Nc2cccc(C)n2)cc1S(=O)(=O)N1CCCc2ccccc21	0.4	1.4	-6.4	3.4	-1.3
CCCCCCCC(=O)N1CCN(c2cc3c(cc2F)c(=O)c(C(=O)O)cn3CC)CC1	0.3	9.2	-0.6	-4.0	2.7
Nc1cccc2c(O)cc(S(=O)(=O)O)cc12	75.8*	77.7*	114.3*	92.9*	92.4*
O=C1CC(c2ccc(O)cc2)Oc2cc(O)cc(O)c21 (configuration not stated)	3.6	-0.2	2.5	-11.3	-2.2
SMILES	SUMO1-SIM PPI	LMPTP block	DNMT1 inh	Scp1 inh	STEP block
COC(=O)[C@]12CCCCC=C1N(Cc1ccccc1)C(=O)[C@H](CC(=O)N1CCCC1)C2	-3.8	-2.2	.	.	.
CC(C(=O)Nc1ccc(C(=O)O)c(O)c1)N1C(=O)/C(=C\c2ccco2)SC1=S (configuration not stated)	87.6*	23.5	95.0*	70.2*	64.2*
O=C(Nc1cccc(C(F)(F)F)c1)c1ccc2nc(-c3ccco3)c(-c3ccco3)nc2c1	32.8	21.6	84.5*	84.2*	1.5
COC(=O)[C@@]12CCCN1[C@H](c1ccc(-c3ccc(Cl)c(Cl)c3)c(OC)c1)[C@H]1C(=O)N(C)C(=O)[C@H]12	4.1	2.4	-24.8	3.5	0.0
CCn1cc(C(=O)O)c(=O)c2cc(F)c(N3CCN(C(=S)NC(=O)c4cccc(C)c4)CC3)cc21	4.8	60.3*	-2.6	-12.3	2.5
CC(C(=O)N(C)C1CCS(=O)(=O)C1)N1C(=O)/C(=C/c2ccco2)SC1=S (configuration not stated)	-14.7	1.1	19.7	23.4	3.4
CCN(CC)C(=O)C1=C(C)N(CCCOC)C(=O)C(CC(=O)NCC2CCCCC2)C1 (configuration not stated)	2.8	0.1	1.7	.	-3.3
O=C(Nc1ccn(Cc2ccc(Cl)cc2)n1)c1ccc2c(c1)OCO2	40.1*	-0.5	-7.8	-5.3	-1.3
Cn1ccc2cc(-c3csc(N4CCC(C(N)=O)CC4)n3)ccc21	4.9	-1.3	11.0	5.2	-3.7
C[C@H](NC(=O)c1cc2c(cn1)[nH]c1ccccc12)C(=O)O	3.3	2.3	1.1	-12.5	90.3*
O=c1ccc2c(-c3ccccc3)c3ccc(O)cc3oc-2c1	i	-148.2	+	18.4	i
CN1CCN(c2cc(N3CCN(C(=O)c4ccco4)CC3)c3c4c(onc24)-c2ccccc2C3=O)CC1	2.9	8.4	-21.2	5.8	4.4
CCOc1ccc2nc(SCC(=O)NC(=O)NCc3ccco3)sc2c1	2.4	3.6	-6.5	-7.0	-1.2
Cc1ccc(C(=O)N2CCCC(N3CCN(c4ccccc4C)CC3)C2)c(=O)[nH]1 (configuration not stated)	-1.3	-0.8	1.6	-13.3	-1.6
Cc1ccc(NC(=O)Cn2nnc(C(=O)NCCc3ccccc3)c2N)c(C)c1	3.2	40.6	53.3*	17.9	-2.0
COc1ccc(C(=O)NCCN(C)C)c2nc3ccccc3cc12	-19.5	0.2	56.3*	-0.3	-3.1
Cc1nc(N)nc(N)c1-c1ccc([N+](=O)[O-])cc1	-21.0	66.8*	5.0	2.2	2.8
CCC(=O)C1CCCN(C(=O)c2ccc(OC)c(OC3CCN(C(C)=O)CC3)c2)C1 (configuration not stated)	42.9*	-1.4	1.9	-6.9	-2.5

High-throughput results as filed in PubChem BioAssay.
